From PMC5453640 (Journal of medicinal chemistry, 2017)
Entries after “also recorded” stand apart in the source; their conditions may differ.

Experiments:
wild-type CFTR [1] = target: T1, wild-type CFTR (Homo sapiens, UniProt P13569); test: cell-based plate reader assay of CFTR function; conditions: for CFTR activation potency of synthesized analogs, comparison in words: Charts 1-3; for CFTR activation potency of commercial analogs, SAR summary in words: commercially available analogs of 1, Supporting Information Table 1
[2] = system: cellular cAMP in FRT cells; test: cAMP immunoassay in FRT cells; type: cell-based, rat; conditions: 10 μM, 10 min, without or with 90 nM forskolin
[3] = system: non-TMEM16A calcium-activated chloride channel (CaCC) in HT-29 cells; test: non-TMEM16A CaCC plate reader assay in HT-29 cells expressing YFP; type: cell-based; conditions: 10 μM
Outline: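 HT-29 cells expressing cytoplasmic YFP halide sensor, test compound at 10 μM. Activation was tested by iodide addition and inhibition by iodide plus ATP, reading YFP fluorescence quenching from iodide influx. The initial rate of iodide influx was computed as a linear measure of non-TMEM16A CaCC function. Representative of two to four experiment sets.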

FRT cells = test: Alamar Blue cytotoxicity assay; type: cell-based, rat; conditions: 10 μM, 8 h
wild-type CFTR [4] = target: T1, wild-type CFTR; test: short-circuit current measurement in CFTR-expressing FRT cells; type: cell-based; conditions: compared with maximal concentration of forskolin
Outline: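 FRT cells expressing human wild-type CFTR on inserts in Ussing chambers. Basolateral HCO3−-buffered and apical half-Cl− solutions; basolateral membrane permeabilized with 250 μg/mL amphotericin B. Gassed with 95% O2/5% CO2 at 37 °C under voltage clamp. Sequence: low forskolin, cumulative test compound, maximal forskolin, then 10 μM CFTRinh-172. EC50 from concentration–response, n = 3.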

TMEM16A = TMEM16A plate reader assay in FRT cells expressing YFP; type: cell-based; conditions: 10 μM
Outline: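 FRT cells stably coexpressing TMEM16A and YFP-H148Q halide sensor, test compound at 10 μM. Activation was tested by iodide addition and inhibition by iodide plus ATP. Assay run like the CFTR plate assay: 2 s baseline, then 12 s after rapid iodide addition. The initial iodide influx rate from YFP quenching was taken as channel function. Representative of two to four experiment sets.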

[5] = type: in vitro ADME; conditions: 5 μM, rat hepatic microsomes, NADPH
[6] = system: tear fluid secretion in mice; conditions: cited from earlier work
CFTR in HBE cells = CFTR in HBE cells (Homo sapiens, UniProt P13569); test: CFTR activation in HBE cells by short-circuit current; type: cell-based
[7] = system: tear volume in CF mice lacking functional CFTR; test: tear fluid volume after single ocular delivery, CF mice; type: in vivo, mouse; conditions: single ocular delivery 250 pmol
[8] = system: tear volume in wild-type mice; test: tear fluid volume after single ocular delivery, wild-type mice; type: in vivo, mouse
[9] = system: cytoplasmic calcium in FRT cells; test: cytoplasmic calcium by Fluo-4 fluorescence in FRT cells; type: cell-based, rat; conditions: 10 μM, 5 min pretreatment

T1 sequence (P13569 whole entry): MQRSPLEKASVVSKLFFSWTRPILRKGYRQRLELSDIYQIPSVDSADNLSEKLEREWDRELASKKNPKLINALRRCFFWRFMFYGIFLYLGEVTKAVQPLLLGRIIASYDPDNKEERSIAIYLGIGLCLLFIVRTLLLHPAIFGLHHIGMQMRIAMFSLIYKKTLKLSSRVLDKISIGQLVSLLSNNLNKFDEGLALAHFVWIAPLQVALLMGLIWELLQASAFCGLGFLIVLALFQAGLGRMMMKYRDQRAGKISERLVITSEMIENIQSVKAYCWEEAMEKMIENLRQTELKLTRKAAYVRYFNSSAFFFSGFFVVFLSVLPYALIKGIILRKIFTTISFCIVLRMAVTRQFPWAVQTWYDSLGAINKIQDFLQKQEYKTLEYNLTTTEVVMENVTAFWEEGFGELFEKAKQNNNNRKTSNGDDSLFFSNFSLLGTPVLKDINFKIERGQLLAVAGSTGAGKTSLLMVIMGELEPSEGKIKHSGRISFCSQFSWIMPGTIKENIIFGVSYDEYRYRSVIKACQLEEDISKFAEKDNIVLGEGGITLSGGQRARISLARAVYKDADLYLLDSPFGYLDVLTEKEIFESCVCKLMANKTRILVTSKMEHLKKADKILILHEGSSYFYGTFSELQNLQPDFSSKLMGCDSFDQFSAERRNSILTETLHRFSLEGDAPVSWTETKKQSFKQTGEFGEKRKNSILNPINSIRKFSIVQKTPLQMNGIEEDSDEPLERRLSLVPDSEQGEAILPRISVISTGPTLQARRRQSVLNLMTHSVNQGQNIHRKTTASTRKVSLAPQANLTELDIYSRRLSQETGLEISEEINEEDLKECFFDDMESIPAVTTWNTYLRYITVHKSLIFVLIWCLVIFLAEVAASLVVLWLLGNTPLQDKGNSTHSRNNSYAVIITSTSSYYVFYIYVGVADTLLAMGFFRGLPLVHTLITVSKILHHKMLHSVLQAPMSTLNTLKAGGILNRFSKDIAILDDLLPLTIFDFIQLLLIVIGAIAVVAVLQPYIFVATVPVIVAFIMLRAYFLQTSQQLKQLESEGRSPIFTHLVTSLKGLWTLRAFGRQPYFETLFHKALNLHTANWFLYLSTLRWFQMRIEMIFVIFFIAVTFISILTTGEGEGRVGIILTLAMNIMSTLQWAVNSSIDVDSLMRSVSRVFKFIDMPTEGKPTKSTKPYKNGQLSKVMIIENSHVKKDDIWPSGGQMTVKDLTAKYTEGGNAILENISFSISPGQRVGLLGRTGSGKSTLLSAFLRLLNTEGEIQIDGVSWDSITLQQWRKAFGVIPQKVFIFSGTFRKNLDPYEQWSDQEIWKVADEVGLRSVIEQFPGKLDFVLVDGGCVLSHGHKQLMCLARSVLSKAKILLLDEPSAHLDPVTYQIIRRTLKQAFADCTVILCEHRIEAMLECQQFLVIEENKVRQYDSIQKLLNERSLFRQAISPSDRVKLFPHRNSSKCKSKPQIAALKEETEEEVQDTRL
CFTR in HBE cells, sequence (P13569 whole entry): as above

## CCN(CC)c1nc(Nc2cccc(C(=O)O)c2)nc(OC(C(F)(F)F)C(F)(F)F)n1 [6a]
wild-type CFTR [1]
  CFTR activation potency of synthesized analogs, comparison in words: comparable or slightly better potency than non-substituted aniline (1)

## CCN(CC)c1nc(Nc2cccc(F)c2)nc(OC(C(F)(F)F)C(F)(F)F)n1 [6b]
wild-type CFTR [1]
  CFTR activation potency of synthesized analogs, comparison in words: comparable or slightly better potency than non-substituted aniline (1)

## CCN(CC)c1nc(Nc2cccc(Cl)c2)nc(OC(C(F)(F)F)C(F)(F)F)n1 [6c]
wild-type CFTR [1]
  CFTR activation potency of synthesized analogs, comparison in words: significantly reduced potency

## CCN(CC)c1nc(Nc2cccc([N+](=O)[O-])c2)nc(OC(C(F)(F)F)C(F)(F)F)n1 [6d]
wild-type CFTR [1]
  CFTR activation potency of synthesized analogs, comparison in words: comparable or slightly better potency than non-substituted aniline (1)

## CCN(CC)c1nc(Nc2ccc3cn[nH]c3c2)nc(OC(C(F)(F)F)C(F)(F)F)n1 [6h]
wild-type CFTR [1]
  CFTR activation potency of synthesized analogs, comparison in words: less potent than 1
wild-type CFTR [1]; EC50 ratio, Chart 2
  fold more potent than regioisomer 6i: ~ 3 fold

## CCN(CC)c1nc(Nc2ccc3[nH]ncc3c2)nc(OC(C(F)(F)F)C(F)(F)F)n1 [6i]
wild-type CFTR [1]
  CFTR activation potency of synthesized analogs, comparison in words: less potent than 1

## CCN(CC)c1nc(Nc2ccc3ncoc3c2)nc(OC(C(F)(F)F)C(F)(F)F)n1 [6j]
wild-type CFTR [1]
  CFTR activation potency of synthesized analogs, comparison in words: greater potency than 1

## CCN(CC)c1nc(Nc2ccc3ncsc3c2)nc(OC(C(F)(F)F)C(F)(F)F)n1 [6k]
[2]
  elevation of cellular cAMP: did not elevate cellular cAMP
[3]
  inhibition or activation of CaCC in HT-29 cells: neither inhibited nor activated
FRT cells
  cytotoxicity (Alamar Blue): did not produce significant toxicity
wild-type CFTR [4]
  extent of CFTR activation (short-circuit current): full CFTR activation
wild-type CFTR [1]
  CFTR activation potency of synthesized analogs, comparison in words: significantly greater potency than 1
wild-type CFTR [1]; EC50 ratio, Chart 2
  fold increase in potency over benzoxazole 6j: ~ 3 fold
TMEM16A
  inhibition or activation of CaCC in TMEM16A-expressing FRT cells: neither inhibited nor activated

## CNc1nc(Nc2ccc(C(C)=O)cc2)nc(OC(C(F)(F)F)C(F)(F)F)n1 [K001]
wild-type CFTR [1]
  CFTR activation potency of commercial analogs, SAR summary in words: reduced activity

## COc1nc(Nc2ccc([N+](=O)[O-])cc2)nc(OC)n1 [K023]
wild-type CFTR [1]
  CFTR activation potency of commercial analogs, SAR summary in words: greatly reduced potency

## CC(C)(C)Nc1nc(Nc2ccc(OC(F)(F)Cl)cc2)nc(OCC(F)(F)F)n1 [K029]
wild-type CFTR [1]
  CFTR activation potency of commercial analogs, SAR summary in words: reduced potency

## CNc1nc(Nc2ccc([N+](=O)[O-])cc2)nc(OCC(F)(F)C(F)F)n1 [K032]
wild-type CFTR [1]
  CFTR activation potency of commercial analogs, SAR summary in words: best potency

## CCC(C)Nc1nc(Nc2ccc([N+](=O)[O-])cc2)nc(OC(C(F)(F)F)C(F)(F)F)n1 (stereo not drawn) [K056]
wild-type CFTR [1]
  CFTR activation potency of commercial analogs, SAR summary in words: reduced potency

## C=CCNc1nc(Nc2cccc([N+](=O)[O-])c2)nc(OC(C(F)(F)F)C(F)(F)F)n1 [K059]
wild-type CFTR [1]
  CFTR activation potency of commercial analogs, SAR summary in words: best potency

## FC(F)(F)COc1nc(Nc2ccc(OC(F)(F)F)cc2)nc(NC2CC2)n1 [K079]
wild-type CFTR [1]
  CFTR activation potency of commercial analogs, SAR summary in words: reduced activity

## CCN(CC)c1nc(Nc2ccccc2)nc(OC(C(F)(F)F)C(F)(F)F)n1 [compound 1, N,N-Diethyl-6-[(1,1,1,3,3,3-hexafluoropropan-2-yl)oxy]-N′-phenyl-1,3,5-triazine-2,4-diamine]
[5]
  metabolic stability in hepatic microsomes, in words: metabolized rapidly
[6]
  tear fluid secretion after topical delivery: increased tear fluid secretion in mice; also recorded: increased tear fluid secretion after topical delivery
wild-type CFTR [1]
  CFTR activation potency of synthesized analogs, comparison in words: more potent than tetrafluoropropanol (7a)
  CFTR activation potency of commercial analogs, SAR summary in words: best potency

## CNc1nc(Nc2ccccc2)nc(OCC(F)(F)C(F)F)n1 [compound 12, N-Methyl-N′-phenyl-6-(2,2,3,3-tetrafluoropropoxy)-1,3,5-triazine-2,4-diamine]
[2]
  elevation of cellular cAMP: without causing cAMP or calcium elevation; also recorded: did not elevate cellular cAMP
[3]
  inhibition or activation of CaCC in HT-29 cells: neither inhibited nor activated
FRT cells
  cytotoxicity (Alamar Blue): did not produce significant toxicity
CFTR in HBE cells; 0.1 μM compound, after 100 nM forskolin
  CFTR activation in HBE cells after forskolin: fully activated CFTR
CFTR in HBE cells; absence of basal CFTR phosphorylation produced by forskolin
  CFTR activation in HBE cells without forskolin: did not activate CFTR
[7]
  effect on tear volume in CF mice: without effect; also recorded: did not increase tear volume
[8]; mice, dose not given
  duration of sustained in vivo efficacy in increasing tear volume: at least 8 h
[8]; wild-type mice, single topical dose 100 μM (250 pmol)
  time over which tear volume returned to baseline: 12 to 24 h
[8]; wild-type mice, single topical dose 100 μM (250 pmol) in 2.5 μL
  duration of sustained increase in tear volume: 8 h
[8]; wild-type mice, single topical dose down to 25 pmol
  duration of sustained effect on tear volume: 8 h
[8]; wild-type mice, single topical doses down to 25 pmol
  time of maximal tear volume: 1 to 3 h
wild-type CFTR [4]
  extent of CFTR activation (short-circuit current): fully activated CFTR chloride conductance; also recorded: full CFTR activation
wild-type CFTR [1]; EC50 ratio, Chart 3
  fold better EC50 than diethylamine analog 6a: ~ 50 fold
  fold more potent than hexafluoropropanol analog 11: ~ 3 fold
TMEM16A
  inhibition or activation of CaCC in TMEM16A-expressing FRT cells: neither inhibited nor activated
[9]
  increase of cytoplasmic calcium: without causing cAMP or calcium elevation
